The text below walks through data of ChEMBL document CHEMBL5329160, “Design, synthesis, and mechanistic study of 2-piperazineone-bearing peptidomimetics as novel HIV capsid modulators” (RSC Med Chem, 2023).

Data set [1] is described as follows: Metabolic stability in human microsomes assessed as intrinsic clearance at 1 uM preincubated for 60 mins followed by NADPH addition and measured after 60 mins. The class given is ADME, Microsome. Conditions: time 120 min, read-out: CLH.
The nature of data set [2]: Metabolic stability in human liver assessed as intrinsic clearance at 1 uM preincubated for 10 mins followed by NADPH addition and measured after 60 mins. The settings on record: read-out: CLH.
Data set [3] relates to Human immunodeficiency virus 1. The experiment in a line: Antiviral activity against HIV-1 IIIB infected in MT4 cells assessed as protection against virus induced cytotoxicity incubated for 5 days by MTT assay. The format is functional, organism-based. Conditions: Human immunodeficiency virus 1, IIIB, MT4, 120 h. (Formazan colour is commonly taken as a measure of viable cells.)

Data set [4] deals with Human immunodeficiency virus 2. The experiment in a line: Antiviral activity against HIV-2 ROD infected in MT4 cells assessed as protection against virus induced cytotoxicity and measured after 5 days by MTT spectrophotometric assay. The class given is functional, organism-based. Conditions: Human immunodeficiency virus 2, ROD, MT4, 120 h.
Data set [5] is described as follows: Cytotoxicity against human MT4 cells assessed as reduction in cell viability after 5 days by MTT assay. The class given is toxicity, cell-based. Conditions: time 5 day.
The nature of data set [6]: Selectivity index, ratio of CC50 for human MT4 cells to EC50 for HIV-1 IIIB infected in human MT4 cells. The format is toxicity, cell-based. Conditions: read-out: Ratio CC50/EC50.
Data set [7] can be described thus: Selectivity index, ratio of CC50 for human MT4 cells to EC50 for HIV-2 ROD infected in human MT4 cells. The settings on record: read-out: Ratio CC50/EC50. The format is toxicity, cell-based.
Data set [8] has as its target T1, Structural capsid protein (Human immunodeficiency virus 1, UniProt Q76129). The experiment in a line: Binding affinity to HIV-1 NL4-3 monomeric capsid protein by SPR analysis. A digest of the protocol: (§1)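 SPR binding isotherms averaged over 3 replicates, with error bars as SD.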
Data set [9] deals with T1, Structural capsid protein. The data set can be described thus: Binding affinity to HIV-1 NL4-3 hexameric capsid protein by SPR analysis. The method in brief:
as §1
For orientation: SPR reads the build-up and loss of mass on a sensor chip optically.

The target in data set [10] is Structural capsid protein (Human immunodeficiency virus 1) (UniProt Q76129). The data set can be described thus: Ratio of Kd for HIV-1 NL4-3 monomeric capsid protein to Kd for HIV-1 NL4-3 hexameric capsid protein.
Structural capsid protein (Human immunodeficiency virus 1), sequence (Q76129 as listed by the source): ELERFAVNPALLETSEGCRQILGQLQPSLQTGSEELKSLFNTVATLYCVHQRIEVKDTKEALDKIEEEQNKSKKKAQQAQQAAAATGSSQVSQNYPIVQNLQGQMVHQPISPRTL
The target is the same in data set [11]. The data set can be described thus: Binding affinity to HIV-1 NL4-3 hexameric capsid protein assessed as Koff by SPR analysis. Conditions: filed as modulator.
Data set [12] has as its system Human immunodeficiency virus 1. The experiment in a line: Antiviral activity against early stage HIV-1 infected in U87.CD4.CXCR4 cells assessed as viral infection at 60 uM preincubated with virus followed by cell addition and measured after 48 hrs by luciferase based luminometer assay (reference value: 100 +/- 8.4 %). The class given is functional.
Data set [13] has as its system Human immunodeficiency virus 1. The experiment in a line: Antiviral activity against late stage HIV-1 infected in U87.CD4.CXCR4 cells assessed as viral infection at 60 uM preincubated with virus for 48 hrs followed by cell addition and measured after 48 hrs by luciferase based luminometer assay (reference value: 100 +/- 11 %). The format is functional. The settings on record: time 96 hrs.

Data set [14] is described as follows: Metabolic stability in human liver microsomes assessed as remaining compound at 1 uM after 60 mins in presence of NADPH. The class given is ADME, Microsome. Conditions: read-out: Stability. A digest of the protocol: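 Human liver microsomes at 0.5 mg protein/mL in 100 mM potassium phosphate, compound at 1 µM final (0.99% ACN, 0.01% DMSO). After 10 min pre-warming of the microsomes at 37°C, NADPH (1 mM final, in 10 mM MgCl2) was added. Incubated at 37°C with shaking, sampled at 0, 5, 15, 30, 45 and 60 min into cold ACN with internal standards. LC-MS/MS analysis; T1/2 and CLint(mic) (µL/min/mg) from first-order kinetics.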

A short description of data set [15]: Metabolic stability in human liver microsomes assessed as remaining compound at 1 uM after 60 mins in absence of NADPH. The format is ADME, Microsome. Conditions: read-out: Stability. The method in brief:
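No-cofactor control: human liver microsomes at 0.5 mg protein/mL in 100 mM phosphate buffer with compound at 1 µM, buffer added in place of NADPH. Incubated 60 min at 37°C with shaking, then quenched with cold ACN containing tolbutamide and labetalol internal standards. Centrifuged, supernatant diluted in water, analysed by LC-MS/MS.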

Data set [16] relates to Human immunodeficiency virus 1. The data set can be described thus: Antiviral activity against early stage HIV-1 infected in U87.CD4.CXCR4 cells assessed as viral infection at 1 uM preincubated with virus followed by cell addition and measured after 48 hrs by luciferase based luminometer assay (reference value: 100 +/- 8.4 %). The class given is functional.
Data set [17] deals with Human immunodeficiency virus 1. The experiment in a line: Antiviral activity against late stage HIV-1 infected in U87.CD4.CXCR4 cells assessed as viral infection at 1 uM preincubated with virus for 48 hrs followed by cell addition and measured after 48 hrs by luciferase based luminometer assay (reference value: 100 +/- 11 %). The class given is functional. The settings on record: time 96 hrs.

The test system of data set [18] is Human immunodeficiency virus 1. The data set can be described thus: Antiviral activity against HIV-1 infected in MT4 cells. The settings on record: Human immunodeficiency virus 1, MT4. The class given is functional, organism-based.

T1 sequence (Q76129 whole entry): as the sequence (Q76129 as listed by the source) above

For `C[C@]12CC[C@H]3[C@@H](CCC4=CC(=O)CC[C@@]43C)[C@@H]1CC[C@@H]2O` [TESTOSTERONE], in data set [1], the microsomal CLint at 1 µM is 83 µL/min/mg. Besides, the CLint scaled at 1 µM in [2] is 74 mL/min/kg.
`COc1ccc(N(C)C(=O)[C@H](Cc2cc(F)cc(F)c2)NC(=O)CN2CCN(C(=O)c3ccccc3C(F)(F)F)CC2=O)cc1`: the EC50 (usually the midpoint of the concentration-response curve) in [3] stood at 12 µM; in data set [4], 5 µM. Moreover, the CC50 (as a rule, the concentration that lowers cell viability or growth by half) at 120 h in data set [5] stood at 110 µM. For the same compound, the selectivity ratio in data set [6] was 9.2; in data set [7], 22. In addition, the Kd (commonly the constant that tells how readily two partners part at equilibrium) in [8] amounted to 12 µM; in data set [9], 5.3 µM. Also, in data set [10], the Ratio stood at 2.2. Besides, in [11], the K was determined as 0.25 s⁻¹.
Regarding `O=C(O)Cc1ccccc1Nc1c(Cl)cccc1Cl` [DICLOFENAC], the CLint scaled at 1 µM in data set [2] was 3.3 mL/min/kg.
`COc1ccc(N(C)C(=O)[C@H](Cc2cc(F)cc(F)c2)NC(=O)CN2CCN(C(=O)c3ccccc3[N+](=O)[O-])CC2=O)cc1`: the figures for the 50% effective concentration (EC50) in [3] and in [4] were 6 µM and 6.3 µM, respectively. Besides, in data set [5], the CC50 at 120 h came to 160 µM. Also, the selectivity ratio in data set [6] is 27; in data set [7], 25. Besides, the values for the Kd in data set [8] and in [9] were 13 µM and 5.2 µM, respectively. The Ratio in [10] was 2.5. In addition, the K in data set [11] worked out at 0.25 s⁻¹. Also, the Activity in data set [12] was determined as 8.1%; in [13] it was 10%. Also, the remaining at 1 h, 1 µM in data set [14] was 0.23%; in [15], 96%. Also, the CLint scaled at 1 µM in [2] turned out to be 3.3 mL/min/kg.
Regarding `COc1ccc(N(C)C(=O)[C@H](Cc2ccccc2)NC(=O)CN2CCN(C(=O)c3ccc(Cl)cc3)CC2=O)cc1`, the values for the concentration for a half-maximal effect (EC50) in data set [3] and in [4] were above 8.9 µM and above 9 µM, respectively. Moreover, the CC50 at 120 h in data set [5] turned out to be 9 µM. In addition, the selectivity ratio in [6] and in [7] was below 1 in each case.
Take `COc1ccc(N(C)C(=O)[C@H](Cc2ccccc2)NC(=O)CN2CCN(C(=O)c3ccc(F)cc3)CC2=O)cc1`: the figures for the EC50 in data set [3] and in data set [4] were above 77 µM and 11 µM, respectively. Besides, in [5], the CC50 at 120 h came to 77 µM. In addition, the values for the selectivity ratio in [6] and in data set [7] were below 1 and 7, respectively.
Take `Cc1[nH]c2ccccc2c1CC(=O)[C@@H](Cc1ccccc1)C(=O)N(C)c1ccccc1`: the half-maximal effective concentration (EC50) in data set [3] was 0.75 µM; in data set [4], 4.2 µM. Also, in data set [5], the CC50 at 120 h amounted to 32 µM. For the same compound, the Kd in [8] stood at 3.4 µM; in [9], 0.16 µM. In addition, the Ratio in data set [10] is 21.4. Further, in data set [11], the K stood at 0.018 s⁻¹. For the same compound, the Activity in [16] was -0.12%; in [17], 150%. Moreover, in data set [14], the remaining at 1 h, 1 µM worked out at 0%. Also, in [2], the CLint scaled at 1 µM was determined as 2.6 mL/min/kg.
The compound `CC(C)(C#Cc1ccc(-c2ccc(Cl)c3c(NS(C)(=O)=O)nn(CC(F)(F)F)c23)c([C@H](Cc2cc(F)cc(F)c2)NC(=O)Cn2nc(C(F)(F)F)c3c2C(F)(F)[C@@H]2C[C@H]32)n1)S(C)(=O)=O` gave a concentration for a half-maximal effect (EC50) in data set [18] of 0.000105 µM.
Turning to `COc1ccc(N(C)C(=O)[C@H](Cc2ccccc2)NC(=O)CN2CCN(C(=O)c3ccccc3[N+](=O)[O-])CC2=O)cc1`, the EC50 in data set [3] turned out to be 22 µM; in [4], 2.5 µM. In addition, the CC50 at 120 h in data set [5] worked out at 180 µM. Also, the selectivity ratio in [6] was 8.2; in data set [7], 72.
